The term IC50 denotes the concentration needed to halve the response being measured. A low value points to inhibition by little substance. One may read the Kd as the constant that tells how readily two partners part at equilibrium. A word on the GI50: it is the concentration giving 50% growth inhibition. Lower therefore signals greater sensitivity of the cells. As usually defined, the TGI is the concentration giving total growth inhibition. A low value points to greater sensitivity of the cells.

Data on three molecules can be found in ChEMBL document CHEMBL2375282, “Spirohexenolide A targets human macrophage migration inhibitory factor (hMIF)” (J Nat Prod, 2013).

Data set [1] relates to HCT-116. Put plainly: Cytotoxicity against human HCT116 cells by MTT assay. The class given is functional, cell-based. The procedure, abridged:
(§1)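 HCT-116 cells grown in McCoy's 5A with 10% heat-inactivated FCS and penicillin/streptomycin at 37 °C, 5% CO2. Conventional MTT assay, run in triplicate at 5 or 6 concentrations spanning 0 to 0.035 mg/mL. Repeated until deviation fell within 5%.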
For orientation: Tetrazolium dyes change colour on reduction, which living cells bring about.

Data set [2] has as its target T1, Macrophage migration inhibitory factor (Homo sapiens) (UniProt P14174).
T1 sequence (whole entry): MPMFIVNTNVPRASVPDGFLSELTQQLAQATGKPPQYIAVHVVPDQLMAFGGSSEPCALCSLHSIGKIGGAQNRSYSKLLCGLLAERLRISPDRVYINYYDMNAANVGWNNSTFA
Put plainly: Inhibition of human MIF-mediated AKT phosphorylation expressed in mouse NIH/3T3 cells after 30 mins by Western blotting analysis. The class given is cell-based. The conditions noted are these: NIH3T3. In a few lines: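 NIH/3T3 cells grown 24 h in DMEM with 10% FCS in 12-well plates, then serum-starved 24 h. Treated 30 min with hMIF (1 μg) plus DMSO or plus compound (0.1 μg) in 100 μL medium. Lysates blotted for p-Akt Ser473, total Akt and GAPDH. p-Akt/Akt ratio normalized to GAPDH, with untreated cells set to 1. Three independent experiments.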
(Immunoblotting shows a protein as a band on a membrane.)

For data set [3], the target named is T2, Macrophage migration inhibitory factor (Homo sapiens, UniProt P14174).
T2 sequence (P14174 whole entry): T1 sequence (whole entry)
Briefly: Binding affinity to human recombinant MIF expressed in Escherichia coli BL21(DE3) by isothermal titration calorimetric assay. The procedure, abridged:
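Recombinant hMIF from E. coli BL-21(DE3) (pET-11b), purified by SP/Q flow-through, dialyzed in 50 mM potassium phosphate pH 7.4. ITC at 30 °C: 1.25 mM hMIF titrated from syringe into 1.5 mL of 0.5 mM ligand in the same buffer with 2% DMSO. Buffer-only titration used as control. Kd fitted with a sigmoid function over multiple analyses.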

Data set [4] has as its target T1, Macrophage migration inhibitory factor (Homo sapiens). Briefly: Inhibition of human recombinant MIF tautomerase activity expressed in Escherichia coli BL21(DE3) at 100 uM in presence of dopachrome. In a few lines: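 Dopachrome made from 0.24 mM DOPA plus 0.48 mM NaIO4 in 25 mM potassium phosphate pH 7.2, 5 min at rt. Added 1:1 to wells holding 10 μM purified recombinant hMIF premixed with 100 μM compound. Kinetics followed immediately at 485 nm. Controls: buffer, compound alone, hMIF alone.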

The test system of data set [5] is HCT-116. Briefly: Growth inhibition of human HCT116 cells. The class given is functional. In a few lines:
as §1

Data set [6] concerns the target T1, Macrophage migration inhibitory factor (Homo sapiens). Briefly: Inhibition of human recombinant Alexa 488-labeled MIF expressed in Escherichia coli BL21(DE3) assessed as inhibition of uptake into human HCT116 cells at 30 uM after 2 hrs by inverted confocal microscopic analysis. Conditions: HCT-116. The procedure, abridged: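 Recombinant hMIF labeled with Alexa Fluor 488 (~0.3 dye per protein) in NaHCO3 pH 8.3. HCT-116 cells given 1.5 μM Alexa-hMIF premixed with 30 μM compound for 2 h at 37 °C, then washed and fixed with formaldehyde/glutaraldehyde. Two-color confocal imaging: 375 nm excitation with 448 nm emission, and 488 nm excitation with 524 nm emission.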

A short description of data set [7]: Cytotoxicity against human NCI60 cells by MTT assay. The class given is functional.
The subject of data set [8] is HCT-116. Briefly: Cytotoxicity against human HCT116 cells assessed as membrane blebbing at 10 uM after 24 hrs by inverted confocal microscopic analysis. The class given is cell-based. The conditions noted are these: hct-116, 24 h. The procedure, abridged:
(§2)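 Live HCT116 cells in McCoy's 5A with 10% FCS, 37 °C, 5% CO2. Compound added as 10× stock in media, final DMSO under 0.5%. Time-lapse imaging over 24 h at 10–15 min intervals, then spinning-disk confocal at selected times (1, 6, 24 h) with IAF tag excitation 360 nm and emission 470 nm. Lysosomes counterstained with LysoTracker Red after fixation in formaldehyde/glutaraldehyde.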

The subject of data set [9] is HCT-116. Briefly: Cytotoxicity against human HCT116 cells assessed as compaction of chromatin at 10 uM after 24 hrs by inverted confocal microscopic analysis. The class given is cell-based. Conditions: hct-116, 24 h. The procedure, abridged: as §2
Data set [10] can be described thus: Drug uptake in human HCT116 cell cytoplasm at 10 uM after 1 hr by inverted confocal microscopic analysis. The class given is ADME, cell-based. The conditions noted are these: hct-116, 1 h. In a few lines:
as §2

The nature of data set [11]: Drug uptake in human HCT116 cell membrane at 10 uM after 1 hr by inverted confocal microscopic analysis. The class given is ADME, cell-based. The conditions noted are these: hct-116, 1 h. In a few lines: as §2
A short description of data set [12]: Cellular uptake in human HCT116 cells assessed as lysosomal localization at 10 uM after 6 to 12 hrs by inverted confocal microscopic analysis. The class given is ADME, cell-based, Lysosome. Conditions: hct-116, 10 µM. In a few lines:
as §2

The test system of data set [13] is HCT-116. Briefly: Cellular uptake in human HCT116 cells assessed as increase in blue fluorescence at 10 uM after 1 hr by inverted confocal microscopic analysis. The class given is ADME, cell-based. The conditions noted are these: hct-116, 1 h. The procedure, abridged: as §2
In data set [14] the target is T1, Macrophage migration inhibitory factor (Homo sapiens). Briefly: Binding affinity to human recombinant MIF expressed in Escherichia coli BL21(DE3) lysates by Western blotting analysis. The procedure, abridged:
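E. coli BL21(DE3) lysate expressing recombinant hMIF (pET-11b, 0.4 mM IPTG, 4 h), 1–2 mg net protein. Immunoprecipitated with 1 μg IAF-tagged probe on anti-IAF mAb resin, 4 h at 4 °C. Glycine-HCl pH 2.5 elution. Blot probed with mouse anti-hMIF monoclonal and AP-conjugated secondary, BCIP/NBT development.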

The target is the same in data set [15]. Briefly: Binding affinity to MIF in human HCT116 live cell lysates by Western blotting analysis. The conditions noted are these: HCT-116. The procedure, abridged:
(§3)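 Affinity capture with immunoaffinity-fluorescent (IAF)-tagged probe. Live-cell route: HCT116 cells incubated 4 h at 37 °C with 15 μg probe in 15 mL media, then lysed (D-PBS, 5 mM EDTA, 1% NP-40, protease inhibitors). Whole-lysate route: probe added after lysis. Lysate immunoprecipitated on anti-IAF mAb resin 4 h at 4 °C. Elution with 0.1 M glycine-HCl pH 2.5, then NuPAGE and blotting with anti-hMIF mAb.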

Data set [16] has the same target. Put plainly: Binding affinity to MIF in human HCT116 whole cell lysates by Western blotting analysis. The conditions noted are these: HCT-116. The procedure, abridged: as §3
Setting [17] is: read-out: LC50 (the source's name).

The structures appear in SMILES notation. Calls of active or inactive are those of the source. No cut-off for these calls is given here.

Molecule `CC1=C[C@]2(C)/C=C(C)/C=C/C[C@@H](OC(=O)CCn3cc(CNC(=O)Cc4cc(=O)oc5cc(N(C)C)ccc45)nn3)/C=C3C=C/C(=C4\C(=O)O[C@]2(C[C@@H]1C)C4=O)OC/3` registered an IC50 in data set [1] of 21.2 µM.

Consider `CC1=C[C@]2(C)/C=C(C)/C=C/C[C@@H](O)/C=C3C=C/C(=C4\C(=O)O[C@]2(C[C@@H]1C)C4=O)OC/3`, for which the inhibition result in data set [2] and in [6] was “Active” throughout. In data set [3], the dissociation constant (Kd) was 35.9 µM. For the same molecule, in data set [4], the inhibition entry is “inactive”. Moreover, the results for the GI50 in [5] and in [7] were 0.79 µM and 2.16 µM, respectively. For the same molecule, the TGI in data set [5] amounted to 5.01 µM; in data set [7], 8.81 µM. The results for the CC50 in data set [5] (setting [17]) and in data set [7] (setting [17]) were 100 µM and 33.2 µM, respectively. Besides, the IC50 in data set [1] is 36 µM.

In the case of `CC1=C[C@]2(C)/C=C(C)/C=C/C[C@@H](OC(=O)CCC(=O)NCCCCCCNC(=O)Cc3cc(=O)oc4cc(N(C)C)ccc34)/C=C3C=C/C(=C4\C(=O)O[C@]2(C[C@@H]1C)C4=O)OC/3`, the Activity result in data set [8] and in [9] was “Toxic” in each case. The Drug uptake entry in [10], in data set [11], in data set [12] and in data set [13] was “Active” in each case. Besides, in data set [4], the inhibition result was “inactive”. Moreover, the result in data set [14], in data set [15] and in [16] was Active. Also, the IC50 in [1] was determined as 6 µM.
